Reference: ChEMBL document CHEMBL4477170, “Tricyclic Acylphloroglucinols from Hypericum lanceolatum and Regioselective Synthesis of Selancins A and B” (J Nat Prod, 2016)
Active and inactive are the calls of the source. The calls are words filed in the database; no cut-off is given here.

Tests used:
HT-29 = assay: Cytotoxicity against human HT-29 cells assessed as cell growth inhibition at 10 uM by XTT assay; assay type: functional, cell-based
Outline: (§1)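 Modified XTT assay on HT-29 colon and PC-3 prostate cancer cell lines, measuring growth inhibition; isolated compounds tested up to 10 μM.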

PC-3 = assay: Cytotoxicity against human PC3 cells assessed as cell growth inhibition at 10 uM by XTT assay; assay type: functional, cell-based; outline: as §1

Row | SMILES | growth inhibition (GI) (HT-29) | growth inhibition (GI) (PC-3)
1 | CC(C)C(=O)c1c(O)c2c(c3c1OC(C)(C)C=C3)OC(C)(C)C=C2 | inactive | inactive
2 | CC(C)C(=O)c1c(O)c2c(c3c1OC(C)(C)C(O)C3)OC(C)(C)C=C2 (stereo not drawn) | inactive | inactive
3 | CC[C@H](C)C(=O)c1c(O)c2c(c3c1OC(C)(C)C=C3)OC(C)(C)C=C2 | inactive | inactive
4 | CC(C)C(=O)c1c(O)c2c(c3c1OC(C)(C)C=C3)OC(C)(C)[C@@H](O)C2=O | inactive | inactive
5 | CC(C)C(=O)c1c(O)c2c(c3c1OC(C)(C)C=C3)OC(C)(C)[C@H](O)[C@@H]2O (relative stereo) | inactive | inactive
6 | CC[C@H](C)C(=O)c1c(O)c2c(c3c1OC(C)(C)C=C3)OC(C)(C)[C@H](O)C2 | inactive | inactive
7 | CC(C)=CCC/C(C)=C/COc1cc(O)c2c(c1)C(=O)c1cc(C)cc(O)c1C2=O | inactive | inactive
8 | CC[C@H](C)C(=O)c1c(O)c2c(c3c1OC(C)(C)C=C3)OC(C)(C)[C@@H](O)C2=O | inactive | inactive
9 | CC[C@H](C)C(=O)c1c(O)c2c(c3c1OC(C)(C)C(O)C3)OC(C)(C)C=C2 (stereo partly drawn) | inactive | inactive
